# Assay results from different studies.
# Compare with care: the assays were run in different laboratories.
# Target: Mitogen-activated protein kinase kinase kinase 3 (MAP3K3, Homo sapiens, UniProt Q99759)
# Residues used in one study (Q99759 1-626): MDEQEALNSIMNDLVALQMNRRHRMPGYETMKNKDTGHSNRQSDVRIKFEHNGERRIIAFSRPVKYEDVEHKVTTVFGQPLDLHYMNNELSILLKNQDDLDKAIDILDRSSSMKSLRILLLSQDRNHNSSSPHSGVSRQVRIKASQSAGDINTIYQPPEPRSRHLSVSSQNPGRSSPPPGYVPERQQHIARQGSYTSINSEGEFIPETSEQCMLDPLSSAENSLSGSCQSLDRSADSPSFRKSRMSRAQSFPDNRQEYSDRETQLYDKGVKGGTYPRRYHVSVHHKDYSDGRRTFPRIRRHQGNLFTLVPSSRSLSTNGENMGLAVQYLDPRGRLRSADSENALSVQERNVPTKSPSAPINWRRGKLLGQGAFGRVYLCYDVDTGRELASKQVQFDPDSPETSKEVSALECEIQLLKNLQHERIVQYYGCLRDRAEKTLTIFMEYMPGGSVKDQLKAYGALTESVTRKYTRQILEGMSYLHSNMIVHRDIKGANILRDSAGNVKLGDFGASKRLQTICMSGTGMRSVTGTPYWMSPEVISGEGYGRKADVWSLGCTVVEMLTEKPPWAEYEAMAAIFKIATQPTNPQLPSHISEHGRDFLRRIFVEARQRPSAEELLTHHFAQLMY
Structure (SMILES),test,setting,remaining binding [%]
Cc1c(NC(=O)c2cc(C(N)=O)nc3cc(F)ccc23)c(C(F)(F)F)nn1Cc1ccc(C(C)(C)C)cc1,"cell-free assay, competition with immobilised ligand",1 µM,100
Nc1ncc2c(n1)-c1c([nH]c3ccc(C#CC4CC4)cc13)CCCC2,"binding, competition with immobilised ligand",1 µM,89
O=C(NCCCN1CCOCC1)c1ccc(Nc2ncc(Cl)c(-c3ccc(Cl)s3)n2)cc1,"binding, competition with immobilised ligand",1 µM,3.6
COc1ccnn2ncc(-c3ccnc(N(C)C)n3)c12,binding,1 µM,72
COc1ncc2cc3ccccc3nc2c1C#N,"cell-free assay, competition with immobilised ligand",5 µM,95
Cc1cc(NC(=O)c2cccc(S(F)(F)(F)(F)F)c2)cc(-n2ccn3nc(-c4cccnc4)cc23)c1,"cell-free assay, competition with immobilised ligand",1 µM,87.9
c1cncc(-c2cccc(Nc3nccc(NC4CCCCC4)n3)c2)c1,"binding, competition with immobilised ligand",10 µM,41
CN(C)c1nccc(-c2cnc3ncccn23)n1,binding,1 µM,44
O=C(NCC1CCOCC1)c1n[nH]cc1NC(=O)c1c(F)cccc1F,"binding, competition with immobilised ligand",1 µM,96
CNC(=O)[C@@H]1CC[C@@H](n2c(-c3ccc4cnccc4c3)nc3ccc(C(=O)NCc4cccc(C(N)=O)c4)cc32)C1,"binding, competition with immobilised ligand",1 µM,100
Cc1cnn2ncc(-c3ccnc(N(C)C)n3)c2c1,binding,1 µM,47
CC(=O)Nc1c(C(C)=O)c(=O)n(C)c2nc(-c3ccc(Cl)cc3Cl)c(-c3ccc(Cl)cc3)cc12,"cell-free assay, competition with immobilised ligand",1 µM,100
CN(CCCC(F)(F)F)c1nccc(-c2cnn3ncccc23)n1,binding,1 µM,99
CCN1CCN(Cc2ccc(C(=O)Nc3ccc(C)c(Oc4ccc5c(c4)CC(=O)N5)c3)cc2C(F)(F)F)CC1,"binding, competition with immobilised ligand",1 µM,100
C=CC(=O)N1CCC(C(=O)NCC(=O)N2CCN(c3nc(-c4cnc(N)nc4C(F)F)nc(N4CCOCC4)n3)CC2)CC1,"binding, competition with immobilised ligand",1 µM,99
O=C(c1ccc(Nc2nccc(-c3cc4ccccc4s3)n2)cc1)N1CCC(N2CCCC2)CC1,"binding, competition with immobilised ligand",1 µM,61
Nc1c(C(=O)NCc2ccc(C(=O)NCCCC3CCCCC3)cc2)cnn1-c1ccccc1,"cell-free assay, competition with immobilised ligand",0.1 µM,100
N[C@@H]1CCN(c2nccc(-c3cnn4ncccc34)n2)C1,binding,1 µM,100
O=C(Nc1cccnn1)N1CC(C/C=C/c2cncc(Oc3ccc(C(F)(F)F)cn3)n2)C1,"cell-free assay, competition with immobilised ligand",1 µM,79
O=C(c1ccc(Nc2ncc(Cl)c(-c3ccc(Cl)s3)n2)cc1)N1CCC(N2CCCC2)CC1,"binding, competition with immobilised ligand",1 µM,6.3
C[C@@H](c1cccc(C#N)c1)n1cc(Cl)cc(C(N)=O)c1=N,"cell-free assay, competition with immobilised ligand",1 µM,95
C[C@@H]1CCN(c2nccc(-c3cnn4ncccc34)n2)C1,binding,1 µM,80
